Tested on: Fibroblast
Assay: Multiplex assay against human fibroblast
Type: toxicity, cell-based
Summary of the method: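 Tubulin, mitochondrial-mass and membrane-permeability phenotypes are per cents of healthy-nucleus cells. Cells were gated by CellPathfinder machine learning into Hoechst high-intensity objects or normal cells, normal cells into healthy, pyknosed or fragmented nuclei, and pyknosed cells into mitotic or apoptotic. Before that, live cells stained at seeding with Hoechst33342, BioTracker Green Microtubule Cytoskeleton Dye, MitoTracker Red and Annexin V Alexa Fluor 680 were imaged on a CQ1 microscope at 37°C and 5% CO2 after compound addition.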

[1] = 12 h, 1 µM, compound concentration 1 uM, replicate 1
[2] = 12 h, 1 µM, compound concentration 1 uM, replicate 2
[3] = 12 h, 10 µM, compound concentration 10 uM, replicate 1
[4] = 12 h, 10 µM, compound concentration 10 uM, replicate 2
[5] = 24 h, 1 µM, compound concentration 1 uM, replicate 1
[6] = 24 h, 1 µM, compound concentration 1 uM, replicate 2
[7] = 24 h, 10 µM, compound concentration 10 uM, replicate 1
[8] = 24 h, 10 µM, compound concentration 10 uM, replicate 2
[9] = 48 h, 1 µM, compound concentration 1 uM, replicate 1
[10] = 48 h, 1 µM, compound concentration 1 uM, replicate 2
[11] = 48 h, 10 µM, compound concentration 10 uM, replicate 1
[12] = 48 h, 10 µM, compound concentration 10 uM, replicate 2

SMILES: N#CCNC(=O)c1ccc(-c2ccnc(Nc3ccc(N4CCOCC4)cc3)n2)cc1 [MOMELOTINIB]
- Population Apoptotic (%) [1]: 64%
- Population Fragmented Nuclei (%) [1]: 26%
- Population Healthy Nuclei (%) [1]: 40%
- Population Hoechst High Intensity Objects (%) [1]: 11%
- Population Membrane Permeable-Phenotype (%) [1]: 30%
- Population Mitochondria Different-Phenotype (%) [1]: 4%
- Population Mitotic Cells (%) [1]: 35%
- Population Normal (%) [1]: 88%
- Population Pyknosed Nuclei (%) [1]: 33%
- Population Tubulin-Different-Phenotype (%) [1]: 21%
- Total Cell Count [1]: 117
- Population Apoptotic (%) [2]: 60%
- Population Fragmented Nuclei (%) [2]: 1%
- Population Healthy Nuclei (%) [2]: 88%
- Population Hoechst High Intensity Objects (%) [2]: 8%
- Population Membrane Permeable-Phenotype (%) [2]: 2%
- Population Mitochondria Different-Phenotype (%) [2]: 13%
- Population Mitotic Cells (%) [2]: 40%
- Population Normal (%) [2]: 91%
- Population Pyknosed Nuclei (%) [2]: 9%
- Population Tubulin-Different-Phenotype (%) [2]: 11%
- Total Cell Count [2]: 3119
- Population Apoptotic (%) [3]: 63%
- Population Fragmented Nuclei (%) [3]: 40%
- Population Healthy Nuclei (%) [3]: 28%
- Population Hoechst High Intensity Objects (%) [3]: 13%
- Population Membrane Permeable-Phenotype (%) [3]: 16%
- Population Mitochondria Different-Phenotype (%) [3]: 10%
- Population Mitotic Cells (%) [3]: 36%
- Population Normal (%) [3]: 86%
- Population Pyknosed Nuclei (%) [3]: 31%
- Population Tubulin-Different-Phenotype (%) [3]: 45%
- Total Cell Count [3]: 153
- Population Apoptotic (%) [4]: 13%
- Population Fragmented Nuclei (%) [4]: 27%
- Population Healthy Nuclei (%) [4]: 47%
- Population Hoechst High Intensity Objects (%) [4]: 10%
- Population Membrane Permeable-Phenotype (%) [4]: 0%
- Population Mitochondria Different-Phenotype (%) [4]: 6%
- Population Mitotic Cells (%) [4]: 86%
- Population Normal (%) [4]: 89%
- Population Pyknosed Nuclei (%) [4]: 24%
- Population Tubulin-Different-Phenotype (%) [4]: 6%
- Total Cell Count [4]: 56
- Population Apoptotic (%) [5]: 56%
- Population Fragmented Nuclei (%) [5]: 26%
- Population Healthy Nuclei (%) [5]: 52%
- Population Hoechst High Intensity Objects (%) [5]: 11%
- Population Membrane Permeable-Phenotype (%) [5]: 27%
- Population Mitochondria Different-Phenotype (%) [5]: 0%
- Population Mitotic Cells (%) [5]: 43%
- Population Normal (%) [5]: 88%
- Population Pyknosed Nuclei (%) [5]: 20%
- Population Tubulin-Different-Phenotype (%) [5]: 18%
- Total Cell Count [5]: 127
- Population Apoptotic (%) [6]: 66%
- Population Fragmented Nuclei (%) [6]: 7%
- Population Healthy Nuclei (%) [6]: 86%
- Population Hoechst High Intensity Objects (%) [6]: 10%
- Population Membrane Permeable-Phenotype (%) [6]: 6%
- Population Mitochondria Different-Phenotype (%) [6]: 15%
- Population Mitotic Cells (%) [6]: 33%
- Population Normal (%) [6]: 89%
- Population Pyknosed Nuclei (%) [6]: 5%
- Population Tubulin-Different-Phenotype (%) [6]: 8%
- Total Cell Count [6]: 3108
- Population Apoptotic (%) [7]: 48%
- Population Fragmented Nuclei (%) [7]: 39%
- Population Healthy Nuclei (%) [7]: 37%
- Population Hoechst High Intensity Objects (%) [7]: 14%
- Population Membrane Permeable-Phenotype (%) [7]: 29%
- Population Mitochondria Different-Phenotype (%) [7]: 12%
- Population Mitotic Cells (%) [7]: 51%
- Population Normal (%) [7]: 85%
- Population Pyknosed Nuclei (%) [7]: 23%
- Population Tubulin-Different-Phenotype (%) [7]: 46%
- Total Cell Count [7]: 147
- Population Apoptotic (%) [8]: 45%
- Population Fragmented Nuclei (%) [8]: 31%
- Population Healthy Nuclei (%) [8]: 52%
- Population Hoechst High Intensity Objects (%) [8]: 5%
- Population Membrane Permeable-Phenotype (%) [8]: 28%
- Population Mitochondria Different-Phenotype (%) [8]: 34%
- Population Mitotic Cells (%) [8]: 54%
- Population Normal (%) [8]: 94%
- Population Pyknosed Nuclei (%) [8]: 16%
- Population Tubulin-Different-Phenotype (%) [8]: 14%
- Total Cell Count [8]: 59
- Population Apoptotic (%) [9]: 44%
- Population Fragmented Nuclei (%) [9]: 34%
- Population Healthy Nuclei (%) [9]: 57%
- Population Hoechst High Intensity Objects (%) [9]: 16%
- Population Membrane Permeable-Phenotype (%) [9]: 16%
- Population Mitochondria Different-Phenotype (%) [9]: 1%
- Population Mitotic Cells (%) [9]: 55%
- Population Normal (%) [9]: 83%
- Population Pyknosed Nuclei (%) [9]: 8%
- Population Tubulin-Different-Phenotype (%) [9]: 17%
- Total Cell Count [9]: 129
- Population Apoptotic (%) [10]: 80%
- Population Fragmented Nuclei (%) [10]: 33%
- Population Healthy Nuclei (%) [10]: 61%
- Population Hoechst High Intensity Objects (%) [10]: 15%
- Population Membrane Permeable-Phenotype (%) [10]: 4%
- Population Mitotic Cells (%) [10]: 20%
- Population Normal (%) [10]: 84%
- Population Pyknosed Nuclei (%) [10]: 5%
- Population Tubulin-Different-Phenotype (%) [10]: 21%
- Total Cell Count [10]: 117
- Population Apoptotic (%) [11]: 60%
- Population Fragmented Nuclei (%) [11]: 47%
- Population Healthy Nuclei (%) [11]: 40%
- Population Hoechst High Intensity Objects (%) [11]: 14%
- Population Membrane Permeable-Phenotype (%) [11]: 25%
- Population Mitochondria Different-Phenotype (%) [11]: 9%
- Population Mitotic Cells (%) [11]: 40%
- Population Normal (%) [11]: 85%
- Population Pyknosed Nuclei (%) [11]: 11%
- Population Tubulin-Different-Phenotype (%) [11]: 37%
- Total Cell Count [11]: 155
- Population Apoptotic (%) [12]: 50%
- Population Fragmented Nuclei (%) [12]: 52%
- Population Hoechst High Intensity Objects (%) [12]: 8%
- Population Membrane Permeable-Phenotype (%) [12]: 11%
- Population Mitochondria Different-Phenotype (%) [12]: 1%
- Population Mitotic Cells (%) [12]: 50%
- Population Normal (%) [12]: 91%
- Population Pyknosed Nuclei (%) [12]: 6%
- Population Tubulin-Different-Phenotype (%) [12]: 58%
- Total Cell Count [12]: 162
